Data from ChEMBL document CHEMBL1138715, “Isoxazole-3-hydroxamic acid derivatives as peptide deformylase inhibitors and potential antibacterial agents” (Bioorg Med Chem Lett, 2004).
≈ marks a conversion by molar mass, not a printed value.

Assays:
Assay type in all cases: functional
[1] = tested on: Staphylococcus aureus; experiment: In vitro inhibitory activity against Staphylococcus aureus
Outline: (§1)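 Enzyme inhibition of peptide deformylase (PDF) from E. coli or S. aureus, in vitro. IC50 reported in µM as the mean of three experiments.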

[2] = tested on: Escherichia coli; experiment: In vitro antibacterial activity against Escherichia coli mutant strain EC-AH547
Outline: (§2)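 MICs in µg/mL, determined by dilution susceptibility testing in liquid culture under NCCLS standard conditions for aerobically growing bacteria. Strains: EC-AH547, a tolC E. coli mutant with reduced efflux-pump activity; SA-101, a multiresistant S. aureus; SA-ATCC-25923, wild-type S. aureus.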

[3] = tested on: Escherichia coli; experiment: In vitro antibacterial activity against Escherichia coli wild type EC-ATCC-25922
Outline: (§3)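 MIC, the lowest inhibiting concentration in µg/mL, determined in liquid culture by NCCLS standard dilution susceptibility conditions for aerobically growing bacteria. EC-ATCC-25922 is wild-type E. coli; EC-DC2 is a hyperpermeable E. coli strain.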

[4] = tested on: Escherichia coli; experiment: In vitro antibacterial activity against Escherichia coli hyperpermeable strain EC-DC2; outline: as §3
[5] = tested on: Staphylococcus aureus; experiment: In vitro antibacterial activity against Staphylococcus aureus wild type SA-ATCC-25923; outline: as §2
[6] = tested on: Escherichia coli; experiment: In vitro inhibitory activity against Escherichia coli; outline: as §1
[7] = tested on: Staphylococcus aureus; experiment: In vitro antibacterial activity against Staphylococcus aureus multi-resistant strain SA-101; outline: as §2

SMILES	IC50 [1] [µM]	further results
CC(=O)Nc1ccc(SCc2cc(C(=O)NO)no2)cc1	42	–
O=C(NO)c1cc(CSc2cccc(Cl)c2)on1	2.3	MIC [2]: 64 mg/L (≈ 225 µM); MIC [3]: > 128 mg/L; MIC [4]: 32 mg/L (≈ 112 µM); MIC [5]: > 128 mg/L
COc1cccc(SCc2cc(C(=O)NO)no2)c1	2.2	MIC [2]: 128 mg/L (≈ 457 µM); MIC [3]: > 128 mg/L; MIC [4]: 128 mg/L (≈ 457 µM); MIC [5]: > 128 mg/L
O=C(NO)c1cc(CS(=O)(=O)c2ccc(Cl)cc2)on1	0.8	–
Cc1ccc([S+]([O-])Cc2cc(C(=O)NO)no2)cc1 (stereo not given)	0.9	–
O=C(NO)c1cc(CSc2ccccc2Br)on1	4.9	–
O=C(NO)c1cc(CSc2ccc(Cl)cc2)on1	1.3	MIC [2]: 64 mg/L (≈ 225 µM); MIC [3]: 128 mg/L (≈ 450 µM); MIC [4]: 32 mg/L (≈ 112 µM); MIC [5]: > 128 mg/L
Cc1ccc(SCc2cc(C(=O)NO)no2)cc1	4	–
COc1cccc(S(=O)(=O)Cc2cc(C(=O)NO)no2)c1	6.5	–
O=C(NO)c1cc(CSCc2cccc(C(F)(F)F)c2)on1	2.2	–
Cc1cc(C)c(SCc2cc(C(=O)NO)no2)c(C)c1	37.7	–
O=C(NO)c1cc(CS(=O)(=O)c2cccc(Cl)c2)on1	1.7	–
O=C(NO)c1cc(CSc2ccccc2C(F)(F)F)on1	9.3	–
Cc1ccc(S(=O)(=O)Cc2cc(C(=O)NO)no2)cc1	1.4	IC50 [6]: 11.5 µM
O=C(NO)c1cc(CSc2ccc(C(F)(F)F)cc2)on1	8.7	–
O=C(NO)c1cc(CSc2ccc(F)cc2)on1	1.5	–
COc1ccc(SCc2cc(C(=O)NO)no2)cc1	24	–
O=C(NO)c1cc(CSc2ccc(Cl)c(Cl)c2)on1	2	MIC [2]: 16 mg/L (≈ 50.1 µM); MIC [3]: > 128 mg/L; MIC [4]: 32 mg/L (≈ 100 µM); MIC [5]: 128 mg/L (≈ 401 µM); MIC [7]: 128 mg/L (≈ 401 µM)
O=C(NO)c1cc(CSc2ccccc2Cl)on1	3.8	–
CC(C)c1ccccc1S(=O)(=O)Cc1cc(C(=O)NO)no1	3.4	–
CC(C)c1ccccc1SCc1cc(C(=O)NO)no1	7.6	–
O=C(NO)c1cc(CSc2cccc(Br)c2)on1	2	–
